Converted amounts (≈) assume the structure as drawn. The source made the active and inactive calls. The rule behind the calls is not given here.
Columns and labels:
Escherichia coli [1] = test: Antibacterial activity against Escherichia coli C600 expressing ESBL SHV2; type: functional
Summary of the method: (§1)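 MIC by agar dilution (CLSI M7-A7) on Mueller-Hinton agar with twofold serial drug dilutions; 10^4 CFU spotted per spot; aerobic incubation 18 to 20 h at 35°C; MIC read as lowest concentration preventing visible growth.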

Pseudomonas aeruginosa [2] = test: Antibacterial activity against Pseudomonas aeruginosa 93; type: functional; summary of the method: as §1
Escherichia coli [3] = test: Antibacterial activity against Escherichia coli C600 expressing ESBL CTX-M18; type: functional; summary of the method: as §1
Escherichia coli [4] = test: Antibacterial activity against Escherichia coli C600 expressing ESBL SHV3; type: functional; summary of the method: as §1
Escherichia coli [5] = test: Antibacterial activity against Escherichia coli C600 expressing ESBL TEM3; type: functional; summary of the method: as §1
Pseudomonas aeruginosa [6] = test: Antibacterial activity against Pseudomonas aeruginosa PAO1456 expressing constitutive AmpC; type: functional
Summary of the method: (§2)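 Agar dilution MIC per NCCLS (CLSI) M7-A7 on Mueller-Hinton agar with twofold serial drug dilutions. Inoculum 10^4 CFU per spot, aerobic incubation 18 to 20 h at 35°C. MIC is the lowest concentration preventing visible growth.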

Escherichia coli [7] = test: Antibacterial activity against Escherichia coli C600 expressing ESBL SHV4; type: functional; summary of the method: as §1
Pseudomonas aeruginosa [8] = test: Antibacterial activity against Pseudomonas aeruginosa KG3056 producing MexCD-OprJ efflux pump; type: functional; summary of the method: as §2
Escherichia coli [9] = test: Antibacterial activity against Escherichia coli C600 expressing SHV1; type: functional; summary of the method: as §1
Escherichia coli [10] = test: Antibacterial activity against Escherichia coli C600 expressing ESBL TEM4; type: functional; summary of the method: as §1
Pseudomonas aeruginosa [11] = test: Efficacy against Pseudomonas aeruginosa 93 assessed as reduction in bacterial counts in mouse urinary tract infection model at 2 mg/kg; type: functional, organism-based; set-up: dose 2 mg/kg; details: Urine
Summary of the method: (§3)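 Female ICR mice (4 weeks) were denied water 1 day. Under pentobarbital anesthesia they received 4.32 log10 CFU of strain 93 via the […], which was then clamped 5 h. Dosed sc at 5 h post-challenge plus twice daily for 2 days. Bilateral kidney viable counts taken the day after last treatment; 6 mice/dose.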

Pseudomonas aeruginosa [12] = test: Antibacterial activity against Pseudomonas aeruginosa KG4545 producing MexXY efflux pump; type: functional; summary of the method: as §2
Pseudomonas aeruginosa [13] = test: Antibacterial activity against Pseudomonas aeruginosa PAO4222; type: functional; summary of the method: as §2
Escherichia coli [14] = test: Antibacterial activity against Escherichia coli C600 expressing ESBL TEM5; type: functional; summary of the method: as §1
Escherichia coli [15] = test: Antibacterial activity against Escherichia coli C600 expressing ESBL TEM7; type: functional; summary of the method: as §1
Pseudomonas aeruginosa [16] = test: Efficacy against Pseudomonas aeruginosa 93 assessed as reduction in bacterial counts in mouse urinary tract infection model at 0.5 mg/kg; type: functional, organism-based; set-up: dose 0.5 mg/kg; details: Urine; summary of the method: as §3
Pseudomonas aeruginosa [17] = test: Efficacy against Pseudomonas aeruginosa 93 assessed as reduction in bacterial counts in mouse burn wound infection model at 50 mg/kg, relative to control; type: functional, organism-based; set-up: dose 50 mg/kg
Summary of the method: (§4)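 Male ICR mice (4 weeks), anesthetized with pentobarbital, received an ethanol flame burn on the shaved back (0.1 ml flaming ethanol applied twice). The wound was inoculated with 4.60 log10 CFU of strain 93. Dosed iv twice daily for 3 days from 3 h post-infection. Lesion viable counts (CFU/g) taken the day after last dose versus untreated controls; 6 mice/dose.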

Escherichia coli [18] = test: Antibacterial activity against Escherichia coli C600 expressing TEM1; type: functional; summary of the method: as §1
Escherichia coli [19] = test: Antibacterial activity against Escherichia coli C600 expressing ESBL TEM8; type: functional; summary of the method: as §1
Escherichia coli [20] = test: Antibacterial activity against Escherichia coli C600 expressing ESBL TEM9; type: functional; summary of the method: as §1
Escherichia coli [21] = test: Antibacterial activity against Escherichia coli C600 expressing ESBL TEM6; type: functional; summary of the method: as §1
Pseudomonas aeruginosa [22] = test: Antibacterial activity against imipenem-resistant Pseudomonas aeruginosa; type: functional; summary of the method: as §2
Escherichia coli [23] = test: Antibacterial activity against Escherichia coli C600 expressing ESBL CTX-M3; type: functional; summary of the method: as §1
Pseudomonas aeruginosa [24] = test: Efficacy against Pseudomonas aeruginosa 93 pulmonary infection in mouse assessed as reduction in bacterial counts at 10 mg/kg, sc; type: functional, organism-based; set-up: dose 10 mg/kg
Summary of the method: (§5)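 Male ICR mice (4 weeks), made neutropenic with cyclophosphamide 200 mg/kg ip 4 days before infection. Under pentobarbital anesthesia (50 mg/kg iv) they were challenged intranasally with 3.30 log10 CFU of strain 93, grown on tryptic soy agar 35°C 20 h and suspended in saline. Dosed sc twice daily for 3 days from 3 h post-infection. Lung viable counts taken the day after last dose; 6 mice/dose.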

Pseudomonas aeruginosa [25] = test: Antibacterial activity against Pseudomonas aeruginosa 22029 expressing metallo beta lactamase; type: functional; summary of the method: as §2
Pseudomonas aeruginosa [26] = test: Efficacy against Pseudomonas aeruginosa 93 pulmonary infection in mouse assessed as reduction in bacterial counts at 2 mg/kg, sc; type: functional, organism-based; set-up: dose 2 mg/kg; summary of the method: as §5
Pseudomonas aeruginosa [27] = test: Antibacterial activity against Pseudomonas aeruginosa PAO1; type: functional; summary of the method: as §2
Pseudomonas aeruginosa [28] = test: Antibacterial activity against ceftazidime-resistant Pseudomonas aeruginosa; type: functional; summary of the method: as §2
Pseudomonas aeruginosa [29] = test: Antibacterial activity against Pseudomonas aeruginosa FP1380 expressing constitutive AmpC; type: functional; summary of the method: as §1
Pseudomonas aeruginosa [30] = test: Antibacterial activity against Pseudomonas aeruginosa PAO4069 expressing inducible AmpC; type: functional; summary of the method: as §2
Pseudomonas aeruginosa [31] = test: Antibacterial activity against Pseudomonas aeruginosa; type: functional; summary of the method: as §2
Pseudomonas aeruginosa [32] = test: Antibacterial activity against ciprofloxacin-resistant Pseudomonas aeruginosa; type: functional; summary of the method: as §2
Escherichia coli [33] = test: Antibacterial activity against Escherichia coli C600 expressing TEM2; type: functional; summary of the method: as §1
Escherichia coli [34] = test: Antibacterial activity against Escherichia coli C600; type: functional; summary of the method: as §1
Pseudomonas aeruginosa [35] = test: Antibacterial activity against Pseudomonas aeruginosa KG2212 producing MexAB-OprM efflux pump; type: functional; summary of the method: as §2
Pseudomonas aeruginosa [36] = test: Antibacterial activity against Pseudomonas aeruginosa KG4001 producing MexEF-OprN efflux pump; type: functional; summary of the method: as §2
Escherichia coli [37] = test: Antibacterial activity against Escherichia coli C600 expressing ESBL OXA2; type: functional; summary of the method: as §1
Pseudomonas aeruginosa [38] = test: Antibacterial activity against Pseudomonas aeruginosa PAO1 after 5 serial passages; type: functional
Summary of the method: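 PAO1 passaged daily for five consecutive days in fresh Mueller-Hinton broth with twofold drug dilution series. Each next inoculum came from the tube at one-fourth the MIC. MIC change was followed across passages.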

Escherichia coli [39] = test: Antibacterial activity against Escherichia coli C600 expressing OXA1; type: functional; summary of the method: as §1
Pseudomonas aeruginosa [40] = test: Efficacy against Pseudomonas aeruginosa 93 assessed as reduction in bacterial counts in mouse burn wound infection model at 10 mg/kg; type: functional, organism-based; set-up: dose 10 mg/kg; summary of the method: as §4

**Q.** How did the MIC (Escherichia coli [1]) turn out when `Cn1c(N)c(NC(=O)NCCN)c[n+]1CC1=C(C(=O)O)N2C(=O)[C@@H](NC(=O)/C(=N\OC(C)(C)C(=O)[O-])c3nsc(N)n3)[C@H]2SC1` [CEFTOLOZANE] was run?
**A.** 32 mg/L (≈ 48 µM)

**Q.** And the MIC (Pseudomonas aeruginosa [2])?
**A.** 0.25 mg/L (≈ 0.375 µM)

**Q.** What about the MIC (Escherichia coli [3]) of the same compound?
**A.** 16 mg/L (≈ 24 µM)

**Q.** And the MIC (Escherichia coli [4])?
**A.** 32 mg/L (≈ 48 µM)

**Q.** And the MIC (Escherichia coli [5])?
**A.** 1 mg/L (≈ 1.5 µM)

**Q.** And the MIC (Pseudomonas aeruginosa [6])?
**A.** 1 mg/L (≈ 1.5 µM)

**Q.** And the MIC (Escherichia coli [7])?
**A.** 16 mg/L (≈ 24 µM)

**Q.** And the MIC (Pseudomonas aeruginosa [8])?
**A.** 0.25 mg/L (≈ 0.375 µM)

**Q.** What about the MIC (Escherichia coli [9]) of the same compound?
**A.** 0.5 mg/L (≈ 0.75 µM)

**Q.** What about the MIC (Escherichia coli [10]) of the same compound?
**A.** 2 mg/L (≈ 3 µM)

**Q.** What about the Activity (Pseudomonas aeruginosa [11]) of the same compound?
**A.** Active

**Q.** What about the MIC (Pseudomonas aeruginosa [12]) of the same compound?
**A.** 0.5 mg/L (≈ 0.75 µM)

**Q.** What about the MIC (Pseudomonas aeruginosa [13]) of the same compound?
**A.** 0.5 mg/L (≈ 0.75 µM)

**Q.** What about the MIC (Escherichia coli [14]) of the same compound?
**A.** 32 mg/L (≈ 48 µM)

**Q.** What about the MIC (Escherichia coli [15]) of the same compound?
**A.** 32 mg/L (≈ 48 µM)

**Q.** And the Activity (Pseudomonas aeruginosa [16])?
**A.** Active

**Q.** What about the Activity (Pseudomonas aeruginosa [17]) of the same compound?
**A.** Active

**Q.** And the MIC (Escherichia coli [18])?
**A.** 0.25 mg/L (≈ 0.375 µM)

**Q.** And the MIC (Escherichia coli [19])?
**A.** 16 mg/L (≈ 24 µM)

**Q.** And the MIC (Escherichia coli [20])?
**A.** 32 mg/L (≈ 48 µM)

**Q.** And the MIC (Escherichia coli [21])?
**A.** 32 mg/L (≈ 48 µM)

**Q.** What about the MIC (Pseudomonas aeruginosa [22]) of the same compound?
**A.** 0.5 mg/L (≈ 0.75 µM)

**Q.** And the MIC50 (Pseudomonas aeruginosa [22])?
**A.** 0.5 mg/L (≈ 0.75 µM)

**Q.** What about the MIC90 (Pseudomonas aeruginosa [22]) of the same compound?
**A.** 1 mg/L (≈ 1.5 µM)

**Q.** What about the MIC (Escherichia coli [23]) of the same compound?
**A.** 16 mg/L (≈ 24 µM)

**Q.** And the Activity (Pseudomonas aeruginosa [24])?
**A.** Active

**Q.** And the MIC (Pseudomonas aeruginosa [25])?
**A.** > 128 mg/L

**Q.** What about the Activity (Pseudomonas aeruginosa [26]) of the same compound?
**A.** Active

**Q.** What about the MIC (Pseudomonas aeruginosa [27]) of the same compound?
**A.** 0.5 mg/L (≈ 0.75 µM)

**Q.** And the MIC50 (Pseudomonas aeruginosa [28])?
**A.** 2 mg/L (≈ 3 µM)

**Q.** What about the MIC90 (Pseudomonas aeruginosa [28]) of the same compound?
**A.** 4 mg/L (≈ 6 µM)

**Q.** And the MIC (Pseudomonas aeruginosa [29])?
**A.** 4 mg/L (≈ 6 µM)

**Q.** What about the MIC (Pseudomonas aeruginosa [30]) of the same compound?
**A.** 0.5 mg/L (≈ 0.75 µM)

**Q.** What about the MIC50 (Pseudomonas aeruginosa [31]) of the same compound?
**A.** 0.5 mg/L (≈ 0.75 µM)

**Q.** What about the MIC90 (Pseudomonas aeruginosa [31]) of the same compound?
**A.** 1 mg/L (≈ 1.5 µM)

**Q.** And the MIC50 (Pseudomonas aeruginosa [32])?
**A.** 1 mg/L (≈ 1.5 µM)

**Q.** And the MIC90 (Pseudomonas aeruginosa [32])?
**A.** 2 mg/L (≈ 3 µM)

**Q.** And the MIC (Escherichia coli [33])?
**A.** 0.5 mg/L (≈ 0.75 µM)

**Q.** What about the MIC (Escherichia coli [34]) of the same compound?
**A.** 0.25 mg/L (≈ 0.375 µM)

**Q.** What about the MIC (Pseudomonas aeruginosa [35]) of the same compound?
**A.** 0.5 mg/L (≈ 0.75 µM)

**Q.** What about the MIC (Pseudomonas aeruginosa [36]) of the same compound?
**A.** 0.5 mg/L (≈ 0.75 µM)

**Q.** And the MIC (Escherichia coli [37])?
**A.** 4 mg/L (≈ 6 µM)

**Q.** And the MIC (Pseudomonas aeruginosa [38])?
**A.** 2 mg/L (≈ 3 µM)

**Q.** And the MIC (Escherichia coli [39])?
**A.** 0.5 mg/L (≈ 0.75 µM)

**Q.** What about the Activity (Pseudomonas aeruginosa [40]) of the same compound?
**A.** Active

From ChEMBL document CHEMBL1142065, “In vitro and in vivo activities of a new cephalosporin, FR264205, against Pseudomonas aeruginosa” (2007)
